Measurements from different studies.
Lines come from different studies, so protocols differ.

`CC(=O)N[C@@H](Cc1ccccc1)C(=O)N[C@@H](Cc1ccccc1)C(=O)N[C@@H](C)C(=O)N[C@@H](CC(C)C)C(=O)NCC(=O)N[C@@H](CC(C)C)C(=O)N[C@@H](C)C(=O)NCC(=O)N[C@@H](CC(=O)O)C(=O)N[C@@H](CC(=O)O)C(=O)O` has a half-life of 8.64 h (chemical stability; human, plasma; 1 mM, pH 7.4).
`CC[C@H](C)[C@H](NC(=O)[C@H](CCC(=O)O)NC(=O)[C@H](CO)NC(=O)[C@@H](NC(=O)[C@@H](N)CO)C(C)C)C(=O)N[C@@H](CCC(N)=O)C(=O)N[C@@H](CC(C)C)C(=O)N[C@@H](CCSC)C(=O)N[C@@H](Cc1cnc[nH]1)C(=O)N[C@@H](CC(N)=O)C(=O)N[C@@H](CC(C)C)C(=O)NCC(=O)N[C@@H](CCCCN)C(=O)N[C@@H](Cc1cnc[nH]1)C(=O)N[C@@H](CC(C)C)C(=O)N[C@@H](CC(N)=O)C(=O)N[C@@H](CO)C(=O)N[C@@H](CCSC)C(=O)N[C@@H](CCC(=O)O)C(=O)N[C@@H](CCCN=C(N)N)C(=O)N[C@H](C(=O)N[C@@H](CCC(=O)O)C(=O)N[C@@H](Cc1c[nH]c2ccccc12)C(=O)N[C@@H](CC(C)C)C(=O)N[C@@H](CCCN=C(N)N)C(=O)N[C@@H](CCCCN)C(=O)N[C@@H](CCCCN)C(=O)N[C@@H](CC(C)C)C(=O)N[C@@H](CCC(N)=O)C(=O)N[C@@H](CC(=O)O)C(=O)N[C@H](C(=O)N[C@@H](Cc1cnc[nH]1)C(=O)N[C@@H](CC(N)=O)C(=O)N[C@@H](Cc1ccccc1)C(=O)O)C(C)C)C(C)C` gave a compound remaining of 100% (chemical stability, HPLC; aqueous buffer; 0.5 mg/mL, 10 min, pH 6.5).
`CC(C)(O)c1ccccc1-c1ccc2[nH]c(/C=C/c3ccc(C(F)(F)F)cc3)nc2c1` has a half-life of 53.4 h (male human, plasma; oral, 60 mg, single dose, fasted, healthy volunteers).
`CC[C@H](C)[C@@H]1NC(=O)[C@@](C)(NC(=O)[C@H](CCCNC(=N)N)NC(=O)[C@H](CC(C)C)NC(=O)[C@@H](NC(=O)[C@H](CCC(N)=O)NC(=O)[C@H](CC(C)C)NC(C)=O)[C@@H](C)O)CCCC=CCCC[C@@](C)(C(=O)N[C@@H](CC(C)C)C(=O)N[C@@H](Cc2ccc3ccccc3c2)C(N)=O)NC(=O)[C@H](CCCNC(=N)N)NC(=O)[C@H](CCC(N)=O)NC1=O` has a Vd of 0.0946 L/kg (male BALB/c mouse, plasma; intravenous, 15 mg/kg).
The Vd of `CC(C)(C)c1ccc(O)c(CN(Cc2cc(C(C)(C)C)ccc2O)C2CCC(NC(N)=O)CC2)c1` (centres unmarked) is reported as 2.79 L (male C57BL/6 mouse, plasma; oral, 10 mg/kg, single dose).
`COc1ccc([C@@H]2CN(C(=O)[C@@H](O)CO)C[C@@]2(C)[C@@H](C)O)cc1OC1CN(c2ccc(C)cn2)C1` gave a half-life of 11.9 h (human, plasma; oral, 0.5 mg, single dose, healthy volunteers).
`CC(=O)OCOC(=O)C1CC(C)(C)N([O])C1(C)C` (centres unmarked) gave a half-life of 0.567 h (chemical stability; bovine, serum).
For `CC(C)n1cc(C#N)c2cc(-n3cc(C(=O)O)cn3)ccc21`, the half-life was 8.1 h (human, plasma; oral, 25 mg, single dose, fasted, healthy volunteers).
